MBD2 inh – MBD2-methylated oligo binding inhibition; 370,000 compounds, 0.31% hits; inhibition, % at 4.4 µM; TR-FRET, MBD2 binding to methylated oligonucleotide; Q9UBB5; in the data active = inhibition above about 13%
Target sequence (Q9UBB5 whole entry, looked up): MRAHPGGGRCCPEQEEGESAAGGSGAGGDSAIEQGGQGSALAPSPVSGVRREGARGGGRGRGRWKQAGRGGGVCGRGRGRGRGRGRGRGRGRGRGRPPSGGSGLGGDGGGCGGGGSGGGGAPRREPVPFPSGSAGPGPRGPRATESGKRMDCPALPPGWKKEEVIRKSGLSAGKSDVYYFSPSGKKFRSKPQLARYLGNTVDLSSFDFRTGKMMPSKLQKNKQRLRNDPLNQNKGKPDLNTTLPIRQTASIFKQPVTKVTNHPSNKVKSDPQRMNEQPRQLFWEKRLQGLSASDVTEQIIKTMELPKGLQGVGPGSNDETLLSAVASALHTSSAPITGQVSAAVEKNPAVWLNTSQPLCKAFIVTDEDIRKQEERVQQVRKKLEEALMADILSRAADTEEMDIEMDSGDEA
TDP2 absorb – TDP2 (human) inhibition, absorbance primary screen; recombinant TDP2, T5PNP hydrolysis, p-nitrophenol absorbance 415 nm; O95551; 370,000 compounds, 0.34% hits; inhibition, % at 12.8 µM; AID 720702;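 active = inhibition above the mean of all tested compounds plus 3 SD, set per campaign, cut at about 25% in these data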
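Material: recombinant human TDP2; quantity: TDP2 enzyme at 120 nM final; medium: Tris-HCl pH 7.5 with MgCl2; compound: single concentration, 12.8 µM nominal, with 1% DMSO; incubation: 2 h enzyme incubation at 37 °C; signal: epi absorbance; measure: percent inhibition; benchmarks: high control without enzyme, low control DMSO plus TDP2; repeats: singlicate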
Casp6 inh – blocks human caspase-6 cleavage activity | inhibition, % at 12.5 µM | purified caspase-6, Z-VEID-R110 cleavage fluorescence | AID 686996 | P55212 | 350,000 compounds, 0.53% hits;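 active = mean inhibition across replicates at least about 35%, with every replicate also reaching that limit, limit read from the data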
UHRF1 MBD2 ctr – blocks human UHRF1 binding to methylated DNA | Q96T88 | UHRF1 binding to methylated oligo, TR-FRET | inhibition, % at 4.4 µM | 370,000 compounds, 0.75% hits | AID 687016; in the data active = inhibition above about 21%;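 also: UHRF1 SRA domain binding a hemimethylated CpG hairpin DNA probe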
NSD2 HMT inh – blocks human histone methyltransferase NSD2; O96028; NSD2 peptide methylation, AlphaScreen, 120 min; inhibition, % at 12.5 µM; 310,000 compounds, 0.54% hits; AID 743445; in the data active = inhibition above about 50%
LEDGF integ inh – blocks HIV-1 LEDGF/p75-dependent DNA integration | TR-FRET IN-LEDGF/p75 DNA integration, Eu/Cy5 | AID 743269 | inhibition, % at 3.7 µM | 370,000 compounds, 0.64% hits;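 active = inhibition above the screen-wide mean plus 3 SD, cut at about 13% in these data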;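 also: signal is the Cy5 over europium emission ratio at 671 and 618 nm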
Each line names hits and unclear results; the compound was inactive in the other large screens. In the library only some 1.8% were active in any assay of this set; here they are far more common.

CC(=O)N1N=C(c2ccco2)CC1c1ccc(Cl)o1 (stereo not drawn)	UHRF1 MBD2 ctr 32.9
COc1ccc(OCCCC(=O)OC(C)C(=O)Nc2ccc(S(N)(=O)=O)cc2)cc1 (stereo not drawn)	LEDGF integ inh 35
CC(=O)NCCc1c[nH]c2ccc(OCc3ccccc3)cc12	none
O=[N+]([O-])c1ccccc1N=Nc1ccc(O)cc1O	none
COc1cc2c(c(OC)c1OC)-c1ccc(NC(=O)c3ccc(F)cc3)c(=O)cc1[C@@H](NC(C)=O)CC2	UHRF1 MBD2 ctr 21 (no result: Casp6 inh)
COc1ccc(NC(=O)Cn2cc(C(C)=O)c3ccccc32)cc1	UHRF1 MBD2 ctr 94.0
CC1CCCN(CC(O)COC(c2ccccc2)c2ccccc2)C1 (stereo not drawn)	Casp6 inh 38
C[C@H]1CCCCO[C@H](CN(C)S(=O)(=O)c2ccccc2)[C@@H](C)CN([C@@H](C)CO)C(=O)c2cc(NS(=O)(=O)c3ccc(F)cc3)ccc2O1	none (no result: MBD2 inh, TDP2 absorb, UHRF1 MBD2 ctr, NSD2 HMT inh, LEDGF integ inh)
CC1CCN(C(=O)Cn2cc(C(F)(F)F)ccc2=O)c2ccccc2S1 (stereo not drawn)	Casp6 inh 69.6
CCOC(=O)c1c(NC(=O)/C=C/C(=O)O)sc(C)c1-c1ccc(C(C)(C)C)cc1	Casp6 inh 42, NSD2 HMT inh 69
C[C@@H]1CN([C@H](C)CO)C(=O)c2cccc(N(C)C)c2O[C@H]1CN(C)Cc1ccccc1	none (no result: MBD2 inh, TDP2 absorb, UHRF1 MBD2 ctr, NSD2 HMT inh, LEDGF integ inh)
O=C(Nc1ccc2c(c1)[C@H]1C[C@H](CC(=O)N3CCc4ccccc4C3)O[C@H](CO)[C@H]1O2)NC1CCCC1	none (no result: MBD2 inh, TDP2 absorb, UHRF1 MBD2 ctr, NSD2 HMT inh, LEDGF integ inh)
CCOc1ccccc1NC(=O)CN(c1cc(C)cc(C)c1)S(=O)(=O)c1c(C)noc1C	UHRF1 MBD2 ctr 27.1 (no result: NSD2 HMT inh)
OC1CCCN(CC(O)COC(c2ccccc2)c2ccccc2)C1 (stereo not drawn)	none
CCOc1ccc(NC(=O)Cn2cc(C(C)=O)c3ccccc32)cc1	none (no result: Casp6 inh)
CCOC(=O)c1c(NC(=O)C2CCCO2)sc(C(N)=O)c1C (stereo not drawn)	none (no result: Casp6 inh)
COC(=O)c1ccc2nc(-c3ccco3)c(Cc3ccccc3OC)n2c1	MBD2 inh 15.9, UHRF1 MBD2 ctr 25.5 (no result: NSD2 HMT inh)
COc1ccc(-c2csc(NC(=O)CSCc3c(C)noc3C)n2)cc1OC	Casp6 inh 60
COC(=O)c1c(C)oc2c1cc(NS(=O)(=O)c1ccc(C(=O)O)cc1)c1ccccc12	Casp6 inh 42 (no result: NSD2 HMT inh)
CCOC(=O)COc1c(/C=N\OC)cc(Cl)cc1OC	none
CCCC#Cc1cnc2c(c1)C(=O)N([C@@H](C)CO)C[C@H](C)[C@@H](CN(C)C(=O)C1CCOCC1)O2	none (no result: MBD2 inh, TDP2 absorb, UHRF1 MBD2 ctr, NSD2 HMT inh, LEDGF integ inh)
Cc1cccc(NC2=C/C(=N/S(=O)(=O)c3cccs3)c3ccccc3C2=O)c1	none (no result: Casp6 inh)
CN(CCC#N)C(=O)COC(=O)c1c2c(nc3ccccc13)/C(=C/c1ccco1)CC2	MBD2 inh 64, UHRF1 MBD2 ctr 86, LEDGF integ inh 79 (no result: Casp6 inh)
CSCC[C@H](NC(=O)C1CCC(CNC(=O)[C@@H]2CCCN2C(=O)OC(C)(C)C)CC1)C(=O)O (stereo partly drawn)	UHRF1 MBD2 ctr 40.1
CCC(=O)NC1=C(Nc2ccc(N)cc2)C(=O)c2ccccc2C1=O	none (no result: Casp6 inh)
CCCCCN(C(=O)CCC(=O)OC(C)C(=O)NC1CCCCC1)c1c(N)n(CCCC)c(=O)[nH]c1=O (stereo not drawn)	Casp6 inh 43.1
CC(=O)c1cccc(NC(=O)N2CCc3ccccc3C2)c1	none (no result: Casp6 inh)
C/C(CC(=O)Nc1ccccn1)=N\NC(=O)C(=O)Nc1cccc(C)c1	none (no result: Casp6 inh)
O=C(CCN1C(=O)C2C3C=CC(C3)C2C1=O)NCc1cccnc1 (stereo not drawn)	UHRF1 MBD2 ctr 22 (no result: Casp6 inh)
COc1ccc(C[C@](C)(N)C(=O)O)cc1OC	none (no result: NSD2 HMT inh)
CN1CCN(C(=O)c2cc(Cl)cc(Cl)c2)CC1	Casp6 inh 64.7

Assay outcomes: PubChem BioAssay, several laboratories
